ChEMBL document CHEMBL1156595, “Studies on the antifungal properties of N-thiolated beta-lactams” (2008)

How the values were obtained:
Type in all cases: functional
Nakaseomyces glabratus = assay: Antifungal activity against Candida glabrata ATCC 15126 assessed as growth inhibition zone at 50 ug after 24 hrs by Kirby-Bauer agar diffusion assay; settings: ATCC 15126, 24 h, read-out: IZ
Outline: (§1)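 Disk diffusion on yeast nitrogen base agar, swabbed with a McFarland 0.5 suspension in saline. 6 mm cellulose disks carried 10 µL of a 5 mg/mL CH2Cl2 stock (50 ug per disk), air-dried, three disks per plate. Plates were sealed and incubated 24 h at 37°C. Cleared inhibition zones were measured and averaged over triplicates.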

Candida tropicalis = assay: Antifungal activity against Candida tropicalis clinical isolate assessed as growth inhibition zone at 50 ug after 24 hrs by Kirby-Bauer agar diffusion assay; settings: read-out: IZ; outline: as §1
Pichia kudriavzevii = assay: Antifungal activity against Candida krusei ATCC 14243 assessed as growth inhibition zone at 50 ug after 24hrs by Kirby-Bauer agar diffusion assay; settings: ATCC 14243, 24 h, read-out: IZ; outline: as §1
Clavispora lusitaniae = assay: Antifungal activity against Candida lusitaniae ATCC 34449 assessed as growth inhibition zone at 50 ug after 24 by Kirby-Bauer agar diffusion assay; settings: read-out: IZ; outline: as §1
Cyberlindnera jadinii = assay: Antifungal activity against Candida utilis ATCC 29950 assessed as growth inhibition zone at 50 ug after 24 by Kirby-Bauer agar diffusion assay; settings: Williopsis jadinii, read-out: IZ; outline: as §1
Candida parapsilosis = assay: Antifungal activity against Candida parapsilosis ATCC 22019 assessed as growth inhibition zone at 50 ug after 24 hrs by Kirby-Bauer agar diffusion assay; settings: Lodderomyces parapsilosis, ATCC 22019, 24 h; read-out: IZ; outline: as §1
Candida albicans = assay: Antifungal activity against Candida albicans ATCC 2091 assessed as growth inhibition zone at 50 ug after 24 hrs by Kirby-Bauer agar diffusion assay; settings: ATCC 2091, 24 h, read-out: IZ; outline: as §1
Kluyveromyces marxianus = assay: Antifungal activity against Candida kefyr ATCC 20409 assessed as growth inhibition zone at 50 ug after 24 hrs by Kirby-Bauer agar diffusion assay; settings: ATCC 20409, 24 h, read-out: IZ; outline: as §1

Row | SMILES | zone of inhibition at 50 µg/disc (Nakaseomyces glabratus) | zone of inhibition at 50 µg/disc (Candida tropicalis) | zone of inhibition at 50 µg/disc (Pichia kudriavzevii) | zone of inhibition at 50 µg/disc (Clavispora lusitaniae) | zone of inhibition at 50 µg/disc (Cyberlindnera jadinii) | zone of inhibition at 50 µg/disc (Candida parapsilosis) | zone of inhibition at 50 µg/disc (Candida albicans) | zone of inhibition at 50 µg/disc (Kluyveromyces marxianus)
1 | CO[C@H]1C(=O)N(SC)[C@H]1/C=C/c1ccccc1 | 16 mm | 14 mm | 0 mm | 14 mm | 19 mm | 13 mm | 27 mm | 14 mm
2 | CO[C@H]1C(=O)N(SC)[C@H]1c1cc(F)c(F)c(F)c1 | 18 mm | 19 mm | 0 mm | 25 mm | 29 mm | 34 mm | 25 mm | 17 mm
3 | CSN1C(=O)[C@H](OC(C)=O)[C@@H]1/C=C/c1ccccc1 | 14 mm | 0 mm | 0 mm | 0 mm | 13 mm | 0 mm | 0 mm | 12 mm
4 | CO[C@H]1C(=O)N(SC)[C@H]1c1cccc(Br)c1 | 17 mm | 18 mm | 0 mm | 15 mm | 14 mm | 18 mm | 20 mm | 14 mm
5 | CSN1C(=O)[C@H](Oc2ccccc2)[C@@H]1CCc1ccccc1 | 18 mm | 19 mm | 0 mm | 14 mm | 21 mm | 14 mm | 25 mm | 19 mm
6 | CO[C@H]1C(=O)N(SC)[C@H]1c1cccc(I)c1 | 19 mm | 14 mm | 0 mm | 19 mm | 15 mm | 22 mm | 14 mm | 15 mm
7 | CCC(C)SN1C(=O)[C@H](OC)[C@@H]1c1ccccc1Cl (stereo partly drawn) | 0 mm | 13 mm | 0 mm | 0 mm | 0 mm | 0 mm | 16 mm | 0 mm
8 | CO[C@H]1C(=O)N(SC)[C@H]1c1cccc(F)c1 | 0 mm | 0 mm | 0 mm | 0 mm | 16 mm | 22 mm | 14 mm | 13 mm
9 | CO[C@H]1C(=O)N(SC)[C@H]1c1ccc(F)cc1 | 0 mm | 0 mm | 0 mm | 0 mm | – | 21 mm | 16 mm | –
10 | CO[C@H]1C(=O)N(SC)[C@H]1c1cc(F)c(F)cc1F | 14 mm | 20 mm | 0 mm | 14 mm | 14 mm | 22 mm | 25 mm | 16 mm
11 | CO[C@H]1C(=O)N(SC)[C@H]1c1ccc(Cl)cc1Cl | 32 mm | 23 mm | 0 mm | 22 mm | 21 mm | 31 mm | 27 mm | 28 mm
12 | CO[C@H]1C(=O)N(SC)[C@H]1c1cc(F)cc(F)c1F | 11 mm | 24 mm | 0 mm | 17 mm | 16 mm | 22 mm | 18 mm | 15 mm
13 | CO[C@H]1C(=O)N(SC)[C@H]1c1ccc(Br)cc1 | 19 mm | 20 mm | 0 mm | 17 mm | 17 mm | 23 mm | 25 mm | 17 mm
14 | CO[C@H]1C(=O)N(SC)[C@H]1c1cccc(Cl)c1 | 21 mm | 20 mm | 0 mm | 13 mm | 19 mm | 28 mm | 23 mm | 13 mm
15 | CSN1C(=O)[C@@H](OC(C)=O)[C@H]1c1ccccc1 | 0 mm | 11 mm | 0 mm | 10 mm | 16 mm | 0 mm | 14 mm | 0 mm
16 | CO[C@H]1C(=O)N(SC)[C@H]1c1ccc(I)cc1 | 22 mm | 12 mm | 0 mm | 20 mm | 20 mm | 25 mm | 16 mm | 19 mm
17 | CSN1C(=O)[C@H](OC(C)=O)[C@@H]1CCc1ccccc1 | 15 mm | 0 mm | 0 mm | 0 mm | 0 mm | 0 mm | 0 mm | 13 mm
18 | CO[C@H]1C(=O)N(SC)[C@H]1c1ccccc1I | 20 mm | 15 mm | 0 mm | 17 mm | 15 mm | 22 mm | 16 mm | 15 mm
19 | CO[C@H]1C(=O)N(SC)[C@H]1c1ccccc1F | 0 mm | 0 mm | 0 mm | 0 mm | 14 mm | 19 mm | 15 mm | 15 mm
20 | CO[C@H]1C(=O)N(SC)[C@H]1c1ccccc1Br | 17 mm | 21 mm | 0 mm | 19 mm | 25 mm | 40 mm | 25 mm | 13 mm
21 | CO[C@H]1C(=O)N(SC)[C@H]1CCc1ccccc1 | 20 mm | 17 mm | 0 mm | 15 mm | 28 mm | 14 mm | 34 mm | 24 mm
22 | CO[C@H]1C(=O)N(SC)[C@H]1c1cc(Cl)cc(Cl)c1Cl | 31 mm | 22 mm | 0 mm | 23 mm | 19 mm | 26 mm | 23 mm | 30 mm
23 | CSN1C(=O)[C@H](Oc2ccccc2)[C@@H]1/C=C/c1ccccc1 | 9 mm | 0 mm | 0 mm | 0 mm | 0 mm | 0 mm | 0 mm | 0 mm
24 | CO[C@H]1C(=O)N(SC)[C@H]1c1ccc(Cl)cc1 | 0 mm | 0 mm | 0 mm | 14 mm | 0 mm | 0 mm | 0 mm | 10 mm
25 | CSN1C(=O)[C@H](OC(C)=O)[C@@H]1c1ccccc1 | 0 mm | 15 mm | 0 mm | 15 mm | 16 mm | 0 mm | 14 mm | 9 mm
